Source: ChEMBL document CHEMBL1134845, “Syntheses and biological activities of a novel group of steroidal derived inhibitors for human Cdc25A protein phosphatase” (J Med Chem, 2001)
Blank lines part the entries; values can stand above or below the compound they belong to.

Experiments:
NCI-H23 = assay: Growth inhibitory activity was determined against NCI-H23 cancer cell line of non-small cell lung cancer; type: functional, Homo sapiens; details: Homo sapiens, NCI-H23
In short: (§1)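 NCI 60 human tumour cell line screen run at the National Cancer Institute. Cell growth and viability read with the protein stain sulforhodamine B, which binds basic amino acids of cells left attached after washing. […] MG MID is the mean GI50 calculated over all panels.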

[1] = biological target: T1, M-phase inducer phosphatase 1 (Homo sapiens, UniProt P30304); assay: (§2) Inhibitory activity tested against cell division cycle 25A (assay using fluorescein diphosphate (FDP) as substrate)
T1 sequence (P30304 whole entry): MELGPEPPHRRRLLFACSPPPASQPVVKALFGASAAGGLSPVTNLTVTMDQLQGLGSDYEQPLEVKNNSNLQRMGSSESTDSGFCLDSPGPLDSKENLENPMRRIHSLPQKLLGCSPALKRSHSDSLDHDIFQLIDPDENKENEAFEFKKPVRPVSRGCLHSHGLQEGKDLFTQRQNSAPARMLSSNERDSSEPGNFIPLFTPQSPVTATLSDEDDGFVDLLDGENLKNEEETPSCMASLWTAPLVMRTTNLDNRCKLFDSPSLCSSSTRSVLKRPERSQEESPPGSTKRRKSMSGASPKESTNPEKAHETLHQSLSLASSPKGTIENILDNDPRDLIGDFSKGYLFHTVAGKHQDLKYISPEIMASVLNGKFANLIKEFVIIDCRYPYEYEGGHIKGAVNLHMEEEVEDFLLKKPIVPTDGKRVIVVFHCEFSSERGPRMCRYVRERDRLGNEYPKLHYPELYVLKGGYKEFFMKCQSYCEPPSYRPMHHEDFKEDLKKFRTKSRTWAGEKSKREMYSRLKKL
In short: (§3)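 Recombinant human GST-Cdc25A fusion protein, each batch calibrated so that FDP was dephosphorylated linearly over 20 min. Fluorescein diphosphate was the substrate. Reactions ran 15 min at 25 °C in the dark and were stopped with sodium orthovanadate. IC50 came from at least two independent runs, each in triplicate.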

[2] = biological target: T1, M-phase inducer phosphatase 1; assay: (§4) Inhibitory activity tested against cell division cycle 25A (assay using p-nitro phenyl phosphate (pNPP) as substrate)
[3] = biological target: T2, Receptor-type tyrosine-protein phosphatase C (Homo sapiens, UniProt P08575); assay: Inhibitory activity tested against Human CD45 Phosphatase (assay using p-nitrophenyl phosphate (pNPP) as substrate)
T2 sequence (P08575 whole entry): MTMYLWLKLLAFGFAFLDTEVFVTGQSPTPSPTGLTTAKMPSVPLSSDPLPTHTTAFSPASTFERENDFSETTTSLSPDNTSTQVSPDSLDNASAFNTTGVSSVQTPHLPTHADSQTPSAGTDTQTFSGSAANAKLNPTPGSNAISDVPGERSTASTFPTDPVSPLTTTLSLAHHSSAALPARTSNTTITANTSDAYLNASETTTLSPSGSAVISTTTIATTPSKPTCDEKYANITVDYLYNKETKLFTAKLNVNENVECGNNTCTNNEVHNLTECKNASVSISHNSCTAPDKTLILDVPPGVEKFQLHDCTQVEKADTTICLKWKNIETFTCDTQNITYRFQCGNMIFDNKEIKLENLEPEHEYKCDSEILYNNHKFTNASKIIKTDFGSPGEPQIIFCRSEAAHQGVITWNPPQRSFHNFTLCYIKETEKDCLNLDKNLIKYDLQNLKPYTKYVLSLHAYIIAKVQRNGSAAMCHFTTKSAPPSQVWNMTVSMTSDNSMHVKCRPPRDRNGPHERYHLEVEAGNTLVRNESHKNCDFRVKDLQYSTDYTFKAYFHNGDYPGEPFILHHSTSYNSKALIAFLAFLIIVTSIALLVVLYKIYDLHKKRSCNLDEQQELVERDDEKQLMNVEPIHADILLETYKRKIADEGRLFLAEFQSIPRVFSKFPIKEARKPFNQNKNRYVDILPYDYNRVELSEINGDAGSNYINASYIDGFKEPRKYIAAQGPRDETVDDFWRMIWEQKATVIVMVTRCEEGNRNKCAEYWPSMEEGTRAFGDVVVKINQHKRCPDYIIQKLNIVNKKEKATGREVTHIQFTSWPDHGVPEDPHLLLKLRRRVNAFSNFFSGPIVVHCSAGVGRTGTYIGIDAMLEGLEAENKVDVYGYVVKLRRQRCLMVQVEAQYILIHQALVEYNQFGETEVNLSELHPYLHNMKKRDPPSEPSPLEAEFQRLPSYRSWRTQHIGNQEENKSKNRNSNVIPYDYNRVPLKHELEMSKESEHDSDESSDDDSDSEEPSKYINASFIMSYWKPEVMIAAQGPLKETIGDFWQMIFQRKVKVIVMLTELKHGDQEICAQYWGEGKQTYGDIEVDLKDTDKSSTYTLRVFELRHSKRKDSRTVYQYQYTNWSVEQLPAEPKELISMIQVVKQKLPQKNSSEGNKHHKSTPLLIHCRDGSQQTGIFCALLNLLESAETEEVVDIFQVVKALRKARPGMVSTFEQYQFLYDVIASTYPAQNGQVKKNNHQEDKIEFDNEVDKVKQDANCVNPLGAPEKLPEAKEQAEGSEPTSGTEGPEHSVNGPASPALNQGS

LOX IMVI = assay: Growth inhibitory activity was determined against LOX IMVI cancer cell line of melanoma; type: functional, Homo sapiens; details: Homo sapiens, LOX IMVI; in short: as §1
A549 [4] = assay: Growth inhibitory activity was determined against A549/ATCC cancer cell line of non-small cell lung cancer; type: functional, Homo sapiens; details: Homo sapiens, A549; in short: as §1
U-251 = assay: Growth inhibitory activity was determined against U-251 cancer cell line of CNS cancer; type: functional; details: Homo sapiens; in short: as §1
BT-549 (Homo sapiens) [5] = assay: Growth inhibitory activity was determined against BT-549 cancer cell line of Breast cancer; details: Homo sapiens, BT-549
T47D [6] = assay: Growth inhibitory activity was determined against T-47D cancer cell line of Breast cancer; type: functional, Homo sapiens; details: Homo sapiens, T47D; in short: as §1
OVCAR-8 [7] = assay: Growth inhibitory activity was determined against OVCAR-8 cancer cell line of Ovarian cancer; type: functional; details: Homo sapiens; in short: as §1
OVCAR-3 [8] = assay: Growth inhibitory activity was determined against OVCAR-3 cancer cell line of Ovarian cancer; type: functional; details: Homo sapiens; in short: as §1
SN12C [9] = assay: Growth inhibitory activity was determined against SN12C cancer cell line of renal cancer; type: functional; details: Homo sapiens; in short: as §1
NCI/ADR-RES [10] = assay: Growth inhibitory activity was determined against NCI/ADR-RES cancer cell line of Breast cancer; type: functional, Homo sapiens; details: Homo sapiens, NCI/ADR-RES; in short: as §1
HT-29 [11] = assay: Growth inhibitory activity was determined against HT-29 cancer cell line colon cancer; type: functional, Homo sapiens; details: Homo sapiens, HT-29; in short: as §1
PC-3 [12] = assay: Growth inhibitory activity was determined against PC-3 cancer cell line of Prostate cancer; type: functional; details: Homo sapiens; in short: as §1
NCI-H522 = assay: Growth inhibitory activity was determined against NCI-H522 cancer cell line of non-small cell lung cancer; type: functional; details: Homo sapiens; in short: as §1
786-0 [13] = assay: Growth inhibitory activity was determined against 786-0 cancer cell line of renal cancer; type: functional; details: Homo sapiens; in short: as §1
SF-539 = assay: Growth inhibitory activity was determined against SF-539 cancer cell line of CNS cancer; type: functional; details: Homo sapiens; in short: as §1
UO-31 [14] = assay: Growth inhibitory activity was determined against UO-31 cancer cell line of renal cancer; type: functional; details: Homo sapiens; in short: as §1
COLO 205 = assay: Growth inhibitory activity was determined against COLO 205 cancer cell line colon cancer; type: functional, Homo sapiens; details: Homo sapiens, COLO 205; in short: as §1
A549 [15] = assay: Inhibitory activity against A549 human adenocarcinoma; type: functional, cell-based
In short: (§5)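 Soft agar clonogenic assay of anchorage-independent growth, using HT-29 colon and A549 lung adenocarcinoma cells. The value is the compound concentration that cut colony number to 50% of control.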

SK-MEL-5 = assay: Growth inhibitory activity was determined against SK-MEL-5 cancer cell line of melanoma; type: functional, Homo sapiens; details: Homo sapiens, SK-MEL-5; in short: as §1
SF-268 = assay: Growth inhibitory activity was determined against SF-268 cancer cell line of CNS cancer; type: functional; details: Homo sapiens; in short: as §1
[16] = Inhibitory activity against PSPTase
In short: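 Human GST-Cdc25A fusion protein, with each batch calibrated for linear dephosphorylation of fluorescein diphosphate over 20 min. Run 15 min at 25 °C in the dark and stopped with sodium orthovanadate. Fluorescein monophosphate read at ex 485/em 530 nm. IC50 from at least two independent determinations, each in triplicate; variation from the mean within ±20%.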

HCC 2998 = assay: Growth inhibitory activity was determined against HCC2998 cancer cell line colon cancer; type: functional, Homo sapiens; details: Homo sapiens, HCC 2998; in short: as §1
UO-31 [17] = assay: Inhibition of Renal cancer in UO-31 cancer cell lines; type: functional; details: Homo sapiens
BT-549 (Homo sapiens) [18] = assay: Inhibition of Breast cancer in BT-549 cancer cell lines
SN12C [19] = assay: Inhibition of Renal cancer in SN12C cancer cell lines; type: functional; details: Homo sapiens
[20] = biological target: T3, M-phase inducer phosphatase 1 (Homo sapiens) (UniProt P30304); assay: as §2
T3 sequence (whole entry): T1 sequence (P30304 whole entry)
In short: as §3, with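 “orthovanadate. Fluorescein monophosphate was read at 485 nm excitation and 530 nm emission.” for “orthovanadate.”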

PC-3 [21] = assay: Inhibition of Prostate cancer in PC-3 cancer cell lines; type: functional; details: Homo sapiens
T47D [22] = assay: Inhibition of Breast cancer in T-47D cancer cell lines; type: functional; details: Homo sapiens
[23] = biological target: Receptor-type tyrosine-protein phosphatase C, CD45 (Homo sapiens) (UniProt P08575); assay: Inhibitory activity tested against human CD45 receptor-type tyrosine-protein phosphatase C
NCI/ADR-RES [24] = assay: Inhibition of Breast cancer in NCI/ADR-RES cancer cell lines; type: functional; details: Homo sapiens
OVCAR-3 [25] = assay: Inhibition of Ovarian cancer in OVCAR-3 cancer cell lines; type: functional; details: Homo sapiens
[26] = biological target: T3, M-phase inducer phosphatase 1 (Homo sapiens); assay: as §4
HT-29 [27] = assay: Inhibition of colon cancer in HT-29 cancer cell lines; type: functional; details: Homo sapiens; in short: as §5
786-0 [28] = assay: Inhibition of Renal cancer in 786-0 cancer cell lines; type: functional; details: Homo sapiens
OVCAR-8 [29] = assay: Inhibition of Ovarian cancer in OVCAR-8 cancer cell lines; type: functional; details: Homo sapiens

GI50 (NCI-H23): 14.8 µM
IC50 [1]: 29 µM
IC50 [2]: > 100 µM
IC50 [3]: > 100 µM
GI50 (A549 [4]): 15 µM
GI50 (U-251): 9.49 µM
GI50 (BT-549 (Homo sapiens) [5]): > 25 µM
GI50 (T47D [6]): 8.35 µM
GI50 (OVCAR-8 [7]): 8.72 µM
GI50 (OVCAR-3 [8]): 13.3 µM
GI50 (HT-29 [11]): 4.85 µM
GI50 (PC-3 [12]): 9.73 µM
GI50 (NCI-H522): 0.89 µM
GI50 (786-0 [13]): 7.54 µM
GI50 (COLO 205): 8.49 µM
IC50 (A549 [15]): 7.2 µM
GI50 (SK-MEL-5): 4.57 µM
SMILES: CC(C)CCCC(C)[C@H]1CC[C@H]2[C@@H]3CC(=O)O[C@](C)(CC/C=C\C#N)[C@H]3CC[C@]12C (some centres not stated)
GI50 (LOX IMVI): 5.15 µM
GI50 (SN12C [9]): 5.08 µM
GI50 (NCI/ADR-RES [10]): > 25 µM
GI50 (SF-539): > 25 µM
GI50 (UO-31 [14]): 0.39 µM
GI50 (SF-268): 3.19 µM

SMILES: C=C1[C@@H](O)[C@@H]2O[C@]3(CC[C@H](/C=C/[C@@H](C)[C@@H]4CC(C)=C[C@@]5(O[C@H](C[C@@](C)(O)C(=O)O)CC[C@H]5O)O4)O3)CC[C@H]2O[C@@H]1[C@@H](O)C[C@H](C)[C@H]1O[C@@]2(CCCCO2)CC[C@H]1C [OKADAIC ACID]
IC50 [16]: 0.049 µM

GI50 (HCC 2998): 4.31 µM
GI50 (NCI-H23): 7.4 µM
GI50 (BT-549 (Homo sapiens) [18]): 5.75 µM
IC50 [20]: 2.5 µM
GI50 (A549 [4]): 7.33 µM
GI50 (U-251): 5.53 µM
GI50 (PC-3 [21]): 6.34 µM
GI50 (T47D [22]): 8.22 µM
IC50 [23]: 13.2 µM
GI50 (OVCAR-3 [25]): 6.77 µM
IC50 [26]: 9.3 µM
GI50 (NCI-H522): 17.3 µM
GI50 (HT-29 [27]): 6.49 µM
GI50 (786-0 [28]): 8.69 µM
GI50 (COLO 205): 5.92 µM
GI50 (SK-MEL-5): 8.83 µM
GI50 (OVCAR-8 [29]): 5.53 µM
SMILES: C/C(=C\CCCC#N)[C@H]1CC[C@]2(C)[C@@H]([C@H](C)CCCC(C)C)CC[C@H]2[C@@H]1CC(=O)O
GI50 (UO-31 [17]): 9.55 µM
GI50 (SN12C [19]): 7.73 µM
GI50 (LOX IMVI): 5.91 µM
GI50 (NCI/ADR-RES [24]): 6.44 µM
GI50 (SF-539): 10.5 µM
GI50 (SF-268): 16.6 µM
